# Calls of active or inactive are those of the source.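 The calls were made as follows, unless noted: active = GFP response above 150% of the DMSO level; inconclusive = fewer than 70 events counted for a yeast strain; inactive = the rest.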
# Assays:
# [1] = RPL19A-GFP modulators, yeast TOR pathway, confirmation, cell-based, S. cerevisiae, flow cytometry, cherry picks, mother/daughter gates (AID 2270;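 active = GFP response below 50% of the DMSO control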); conditions: S. cerevisiae RPL19A-GFP strain, 3 h, at 10 µM, stronger effect = lower value, 100 = same GFP as DMSO wells
# [2] = LAP4-GFP expression modulators in yeast, confirmation, cell-based, cherry picks, flow cytometry, mother/daughter gates (AID 2271;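 active = GFP response above 150% of the DMSO control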;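 also: ratio of sample to DMSO plate mean so 100% equals DMSO level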); conditions: S. cerevisiae LAP4-GFP strain, 3 h, at 10 µM, stronger effect = higher value, 100 means same as DMSO control
# Outline: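 Measured by: GFP by flow cytometry. Test system: GFP-fusion yeast strain. Input: yeast cells seeded at OD600 of 0.2. Timing: 30 °C, 3 h compound incubation, rotating. Buffer or medium: synthetic complete medium for yeast. Benchmarks: DMSO-only negative wells, rapamycin 400 ng/mL positive wells. Compound: 10 µM single dose.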
# [3] = modulators of MEP2-GFP levels in yeast, confirmation, S. cerevisiae, flow cytometry GFP, cherry picks (AID 2272;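 active = GFP response above 150% of the DMSO control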;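 also: ratio of well signal to plate DMSO mean so 100% equals DMSO level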); conditions: S. cerevisiae MEP2-GFP strain, 3 h, at 10 µM, stronger effect = higher value
# [4] = AGP1-GFP expression modulators, hit retest, confirmation, cell-based, flow cytometry, S. cerevisiae, cherry picks (AID 2273);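 also: median GFP channel fluorescence over the whole cell population gate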; conditions: S. cerevisiae AGP1-GFP strain, 3 h, at 10 µM
# [5] = modulators of CIT2-GFP expression in yeast, confirmation, S. cerevisiae, GFP fusion, cherry picks, mother/daughter gates (AID 2274); conditions: S. cerevisiae CIT2-GFP strain, flow cytometry, 3 h, at 10 µM, stronger effect = higher value
# [6] = measured here: daughter cell gate
# [7] = measured here: mother cell gate
# [8] = measured here: daughter cell gate response
# [9] = measured here: mother cell gate response
Structure (SMILES),GFP response vs DMSO [1],"GFP response vs DMSO [1, 6] [%]","GFP response vs DMSO [1, 7] [%]",GFP response relative to DMSO [2],"GFP response relative to DMSO [2, 8] [%]","GFP response relative to DMSO [2, 9] [%]",GFP response vs DMSO [3],"GFP response, % of DMSO [4]","GFP response, % of DMSO [5]","GFP response, % of DMSO [5, 6] [%]","GFP response, % of DMSO [5, 7] [%]"
CS(=O)(=O)c1sc(C#N)c2c1C(=O)CC(c1ccccc1)C2 (centres undefined),103% (inactive),111,96.6,174% (active),168,179,116% (inactive),117% (inactive),105% (inactive),111,95.7
Cc1ccc(/C=N\NC(=O)c2cc(OCC(F)(F)F)ccc2OCC(F)(F)F)cc1,100% (inactive),101,100,91.5% (inactive),91.2,92.9,94.1% (inactive),102% (inactive),105% (inactive),108,106
COc1cccc(OCC(=O)N2CCCc3ccccc32)c1,97.8% (inactive),97,97.1,101% (inactive),105,102,99.3% (inactive),100% (inactive),95.8% (inactive),97.6,94.9
CC(=O)Nc1cccc(C(=O)/C=C/c2ccc(C)cc2)c1,95.8% (inactive),96.8,95.1,117% (inactive),115,120,110% (inactive),102% (inactive),103% (inactive),103,102
COc1ccccc1OCC(=O)Sc1ccc(C)cc1,95.3% (inactive),96.7,92.3,113% (inactive),110,113,120% (inactive),99.3% (inactive),97.2% (inactive),99.3,93.8
COc1ccc(-c2noc(-c3cccc(Cl)c3)n2)cc1OC,98% (inactive),97.3,97.6,102% (inactive),101,101,102% (inactive),96.2% (inactive),99.3% (inactive),102,96.8
O=C1c2ccccc2C2=Nc3ccccc3SC(c3cccc(F)c3)C12 (centres undefined),102% (inactive),98.4,102,106% (inactive),108,102,139% (inactive),103% (inactive),117% (inactive),106,106
CN(C)c1ccc(N=Cc2nc(-c3ccccc3)oc2OC(=O)c2cccc(Cl)c2)cc1,101% (inactive),99.2,101,97.4% (inactive),97.2,99.3,100% (inactive),98.7% (inactive),102% (inactive),99.7,102
Cc1ccc(-c2csc(NC(=O)c3cccs3)n2)cc1,98.8% (inactive),93.9,99.6,105% (inactive),99.1,107,112% (inactive),98% (inactive),94.4% (inactive),90.2,94.4
Cc1c(C(=O)NCCSCc2cccc(C(F)(F)F)c2)cnn1-c1ccc(F)cc1,102% (inactive),103,103,98.8% (inactive),96.5,98.5,104% (inactive),99.1% (inactive),108% (inactive),102,108
Cc1ccc(C(=O)NNC(=S)NC(=O)c2ccco2)cc1,112% (inactive),113,109,120% (inactive),117,121,115% (inactive),103% (inactive),108% (inactive),114,102
O=C(Nc1cccc(C(F)(F)F)c1)Oc1ccc(Cl)c2cccnc12,98% (inactive),97.6,98.2,110% (inactive),108,111,103% (inactive),99.3% (inactive),108% (inactive),110,107
CCOc1cc(/C=C2\C(=N)N3N=C(S(=O)(=O)CC)SC3=NC2=O)ccc1OC(=O)c1ccco1,104% (inactive),104,105,89% (inactive),92.5,90.1,104% (inactive),100% (inactive),115% (inactive),113,113
Cc1nn2c(N3CCOCC3)c3c(nc2c1-c1ccccc1)CCCC3,103% (inactive),102,102,101% (inactive),96,102,103% (inactive),103% (inactive),103% (inactive),101,102
COc1ccc(-c2nnc(NC(=O)c3ccc(S(=O)(=O)N4COCC4(C)C)cc3)o2)cc1,96.5% (inactive),98.1,94,95.3% (inactive),92.9,97.4,103% (inactive),103% (inactive),98.6% (inactive),99.3,98.2
Cc1cccc(NC(c2ccc(C)s2)c2ccc3ccc(C)nc3c2O)n1 (centres undefined),108% (inactive),120,98.6,140% (inactive),141,134,114% (inactive),94.9% (inactive),109% (inactive),121,94.4
O=C(c1ccccc1F)N1CCN(c2cccc(C(F)(F)F)c2)CC1,98.2% (inactive),97.6,96.5,97.7% (inactive),101,96.4,108% (inactive),106% (inactive),95.8% (inactive),97.6,94.9

Structure (SMILES),GFP response vs DMSO [1],"GFP response vs DMSO [1, 6] [%]","GFP response vs DMSO [1, 7] [%]",GFP response relative to DMSO [2],"GFP response relative to DMSO [2, 8] [%]","GFP response relative to DMSO [2, 9] [%]",GFP response vs DMSO [3],"GFP response, % of DMSO [4]","GFP response, % of DMSO [5]","GFP response, % of DMSO [5, 6] [%]","GFP response, % of DMSO [5, 7] [%]"
O=C(O)C1CCC(NSc2ccccc2[N+](=O)[O-])CC1 (centres undefined),98.2% (inactive),95.9,95.2,145% (inactive),133,157,96.8% (inactive),101% (inactive),97.3% (inactive),99.2,94.4
COc1ccc(N=Nc2ccc(O)c3ncccc23)cc1,99.5% (inactive),100,98.8,199% (active),189,200,116% (inactive),94.5% (inactive),109% (inactive),113,103
Nc1nc(SCC(=O)Nc2cc(C(F)(F)F)ccc2N2CCOCC2)n[nH]1,99% (inactive),99.9,97.9,101% (inactive),101,98.3,105% (inactive),101% (inactive),99.7% (inactive),99.1,98.5
O=C1C(Cl)=C(Nc2ccccc2O)C(=O)N1c1ccccc1,97.4% (inactive),98,97.1,112% (inactive),108,113,104% (inactive),103% (inactive),99.3% (inactive),100,98
O=S(=O)(c1ccccc1)c1ccc(C(F)(F)F)cn1,97.6% (inactive),98.3,97.8,96.1% (inactive),95.1,95.1,101% (inactive),101% (inactive),95.9% (inactive),96.8,95.7
Cc1ccc(C(=O)N2c3ccccc3NC(=O)C2C)cc1 (centres undefined),99.9% (inactive),98.1,100,102% (inactive),98.7,105,100% (inactive),100% (inactive),97.8% (inactive),94.8,98.7
COC(=O)c1ccccc1NC(=O)c1nc(S(=O)(=O)Cc2ccccc2)ncc1Cl,102% (inactive),101,102,89% (inactive),92.5,92.1,100% (inactive),97.8% (inactive),104% (inactive),101,103
O=C(NCCCSc1ccccc1)c1cc(Br)ccc1O,97.8% (inactive),97.1,99.2,106% (inactive),104,108,100% (inactive),93.3% (inactive),98.3% (inactive),99.1,99.7
N=C1/C(=C\c2ccc(Br)o2)C(=O)N=C2SC(CC(=O)N3CCCCC3)=NN12,97.4% (inactive),96.8,95.5,104% (inactive),103,102,103% (inactive),104% (inactive),107% (inactive),108,108
COc1cccc(/C=N\NC(=O)c2cc(OCC(F)(F)F)ccc2OCC(F)(F)F)c1,98.6% (inactive),99.1,97.9,94.1% (inactive),92.8,92.9,100% (inactive),96% (inactive),99.7% (inactive),101,98.5
CCS(=O)(=O)N1N=C(c2ccccc2)CC1c1ccc2nccnc2c1 (centres undefined),98.4% (inactive),98.9,99.3,105% (inactive),103,104,116% (inactive),104% (inactive),105% (inactive),105,107
COc1ccc(-c2noc(CCCc3ccccc3)n2)cc1OC,101% (inactive),98.7,100,96.2% (inactive),98.7,98.3,104% (inactive),104% (inactive),95.2% (inactive),94.8,96.6
Cc1cccc(C(=O)NNC(=S)NC(=O)c2ccccc2)c1,107% (inactive),110,105,122% (inactive),117,128,109% (inactive),102% (inactive),105% (inactive),116,99.7
N#C/C(=C/c1ccc(N2CCOCC2)o1)c1ccc(Br)cc1,96.6% (inactive),95.9,95,114% (inactive),114,115,114% (inactive),95.5% (inactive),102% (inactive),101,99.3
COC(=O)Cn1nc(-c2ccccc2)c2ccccc21,92% (inactive),88.5,92.9,106% (inactive),101,106,109% (inactive),97.3% (inactive),102% (inactive),101,98.1
O=C(Oc1c(Cl)cc(Cl)c2cccnc12)c1ccco1,103% (inactive),89.2,100,196% (active),148,199,128% (inactive),95.9% (inactive),95.9% (inactive),86.6,93.2
CCOc1ccc(N/N=C(/C#N)C(N)=O)cc1,82.7% (inactive),65.8,81.8,237% (active),182,250,176% (active),113% (inactive),161% (active),128,159

# — PubChem BioAssay
